The results in this text go back to PubChem BioAssay.

Active and inactive are the calls of the source.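 The calls were made as follows, unless noted: active = inhibition of the reporter signal at or above 50%; inactive = inhibition below 50%.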

A short description of assay [1]: inhibitors of TNFa-induced NFkB p65 translocation, primary screen, imaging, HUVEC, MLSMR starter and 10KST1 sets (AID 438;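 active = inhibition above 20% together with a positive visual image hit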;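 also: compound added about 3h40 before a 20 min TNFalpha stimulation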;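 as to inhibition: signal is the nuclear over cytoplasmic p65 intensity ratio per well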). The conditions noted are these: HUVEC TNFa-induced p65 nuclear translocation; cell count: measured here: nuclei count (cytotoxicity indicator), at 2.08 µM; inhibition: at 2 µM, stronger effect = higher value, 0% TNFa-plus-vehicle, 100% no-TNFa wells.
Assay [2] is described as follows: reduction of polyQ htt aggregates in cells – imaging, exon1htt(103Q)mCFP cells, high-content imaging, primary screen (AID 483;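 active = visual image review flags a hit and inhibition of aggregation exceeds 20%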;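 also: compound exposure lasted 3 days before fixation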;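 as to nuclei count: percent of the per-plate median nuclei count of sample wells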). The conditions noted are these: exon1htt(103Q)mCFP cell line, aggregate imaging, at 2 µM; inhibition of aggregation: stronger effect = higher value; nuclei count: measured here: cell count, toxicity.
Assay [3] is described as follows: endothelial E-selectin expression blockers – imaging, HUVEC, immunofluorescence, MLSMR starter and 10KST1 sets, primary screen (AID 487;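 active = visually confirmed hit in the image check and inhibition above 20%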;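 as to inhibition: signal is fraction of cell area covered by stained E-selectin grains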;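 as to nuclei count: 100% = median nuclei count of all wells on the same plate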). Conditions: HUVEC TNFalpha-induced E-selectin immunofluorescence imaging, at 2 µM; inhibition: stronger effect = higher value; nuclei count: measured here: cell number, toxicity.
In assay [4] the target is Voltage-gated potassium channel subunit beta-2 (Rattus norvegicus) (UniProt P62483). In words: inhibitors of rat Kvbeta2 reductase activity – biochemical, NADPH fluorescence, primary screen (AID 622;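 active = fluorescence slope higher than the sample average by over 3 SD, cut at about -0.22 in these data, passing the limit was not always enough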;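 also: slope of raw intensity against log time taken from 70 to 1610 s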). The conditions noted are these: recombinant KvBeta, 4-cyanobenzaldehyde reduction, at 10 µM, stronger effect = higher value.
Sequence of Voltage-gated potassium channel subunit beta-2 (Rattus norvegicus) (P62483 whole entry, looked up): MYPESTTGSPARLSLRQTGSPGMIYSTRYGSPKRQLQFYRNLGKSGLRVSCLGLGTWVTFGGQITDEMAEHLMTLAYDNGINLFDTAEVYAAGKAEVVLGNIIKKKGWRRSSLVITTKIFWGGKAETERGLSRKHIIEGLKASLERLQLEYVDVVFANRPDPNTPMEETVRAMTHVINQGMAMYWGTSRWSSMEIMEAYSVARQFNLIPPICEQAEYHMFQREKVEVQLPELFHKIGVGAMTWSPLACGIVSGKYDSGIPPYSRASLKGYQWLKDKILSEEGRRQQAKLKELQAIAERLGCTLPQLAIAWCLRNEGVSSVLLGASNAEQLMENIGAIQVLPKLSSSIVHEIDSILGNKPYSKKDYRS
The target is the same in assay [5]. Briefly: enhancers of rat Kvbeta2 NADPH turnover – biochemical, NADPH fluorescence, primary screen (AID 623;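 active = NADPH fluorescence slope more negative than the mean of all samples by about 3 SD, 99.7% confidence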;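 also: fluorescence intensity change per second fitted from 20 to 320 s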). Conditions: Recombinant KvBeta, NADPH fluorescence decrease slope, 10 min; at 10 µM; stronger effect = lower value.
Assay [6] has as its target Muscarinic acetylcholine receptor M4 (Homo sapiens) (UniProt P08173). In words: M4-linked GIRK flux change, two-sided – cell-based, HEK293 M4/GIRK, thallium flux, BTC-AM, M4 allosteric agonist project, primary screen (AID 625;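 active = fluorescence slope after compound addition differing from the mean of all tested samples at 99.7% confidence, mostly higher but some lower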;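 also: thallium influx through GIRK channels coupled to M4 in HEK293 cells with BTC-AM dye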). Conditions: at 10 µM, actives lie on both sides. In outline:
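Material: M4/GIRK1/GIRK2 stable HEK293 cell line. Medium: pH 7.3 thallium assay buffer. Dosing: single compound concentration, 10 µM final. Schedule: 1 h dye loading, 2 min kinetic read. Measured by: kinetic fluorescence with BTC-AM dye. Read-out: post-addition slope, 15–24 s, of baseline-normalized fluorescence. Benchmarks: carbachol and DMSO controls.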

The nature of assay [7]: blockers of RIG-like receptor reporter activation – cell-based, Sendai virus stimulus, luciferase, 10K MLSCN set, TLR/RLR signaling modifier project, primary screen (AID 602276;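 active = inhibition at or above 50% at 10 µM; inactive = inhibition below 50%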;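 also: firefly luciferase from ISG56 promoter only with Renilla not read in this screen; 0% = Sendai virus plus DMSO and 100% = medium plus DMSO without virus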). Conditions: HEK293 RL24 IRF3 luciferase reporter, at 10 µM, stronger effect = higher value. A general note: Reporter assays use an easily measured gene product as a stand-in for the process of interest.
Assay [8] can be described thus: TLR3 IRF3 reporter activation blockers – cell-based, poly I:C stimulus, luciferase, 10K MLSCN set, primary screen (AID 602277). Conditions: HEK293-TLR3 RL24 IRF3 luciferase reporter, at 10 µM, stronger effect = higher value.

Sequence of Muscarinic acetylcholine receptor M4 (Homo sapiens) (P08173 whole entry, looked up): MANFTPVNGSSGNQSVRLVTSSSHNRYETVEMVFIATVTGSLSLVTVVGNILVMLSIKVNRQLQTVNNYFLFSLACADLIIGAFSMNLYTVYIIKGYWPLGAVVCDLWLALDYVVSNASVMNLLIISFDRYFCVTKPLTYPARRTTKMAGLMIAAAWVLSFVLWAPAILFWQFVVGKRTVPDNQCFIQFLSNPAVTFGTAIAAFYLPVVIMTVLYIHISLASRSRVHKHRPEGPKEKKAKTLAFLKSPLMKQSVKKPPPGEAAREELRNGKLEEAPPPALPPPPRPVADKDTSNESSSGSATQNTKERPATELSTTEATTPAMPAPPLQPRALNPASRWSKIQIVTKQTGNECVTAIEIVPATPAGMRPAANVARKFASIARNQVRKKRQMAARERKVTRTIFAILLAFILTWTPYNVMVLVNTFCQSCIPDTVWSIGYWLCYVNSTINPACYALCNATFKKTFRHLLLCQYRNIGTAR

In the case of `OCC#CCSc1nnc(-c2ccccc2Br)o1`, the cell count in assay [1] came to 390. Also, the inhibition was -5.2% (inactive) in assay [1], -111% (inactive) in assay [3], -9.39% (inactive) in assay [7] and -45.2% (inactive) in assay [8]. In addition, the inhibition of aggregation in assay [2] is -3.5% (inactive). Also, the nuclei count came out at 110% in assay [2] and 132% in assay [3]. In addition, the figures for the fluorescence slope in assay [4] and in assay [6] were -0.515 (inactive) and 0.00341 (inactive), respectively. For the same compound, the NADPH fluorescence slope in assay [5] is -0.000137 (inactive).
On to `O=C(c1ccc(Cl)c(Cl)c1)N1CCOCC1`, for which the cell count in assay [1] came out at 694. Besides, the inhibition in assay [1] was -9.1% (inactive); in assay [3] it was 5.6% (inactive); in assay [7] it was 3.81% (inactive); in assay [8], 3.54% (inactive). In addition, the inhibition of aggregation in assay [2] was -0.3% (inactive). The nuclei count is 107% in assay [2] and 105% in assay [3]. The figures for the fluorescence slope in assay [4] and in assay [6] were -0.568 (inactive) and 0.00532 (inactive), respectively. Further, in assay [5], the NADPH fluorescence slope is -2.1e-05 (inactive).
As to `Cc1cc2c(c(=O)n1CCc1ccccc1)C(C(C)C)C(C#N)=C(N)O2` (stereo not drawn), the cell count in assay [1] turned out to be 565. Also, the inhibition in assay [1] is 11.2% (inactive); in assay [3] it was -39% (inactive); in assay [7], 15.9% (inactive); in assay [8], 25.8% (inactive). In assay [2], the inhibition of aggregation was -1.8% (inactive). Also, the nuclei count in assay [2] worked out at 106%; in assay [3], 123%. The fluorescence slope in assay [4] is -0.577 (inactive); in assay [6], 0.00377 (inactive). Besides, the NADPH fluorescence slope in assay [5] was -7.9e-05 (inactive).
As to `COc1cccc(OC)c1C(=O)Nc1ccccc1N1CCCC1`, in assay [1], the cell count came to 417. Further, the inhibition in assay [1] was -3.4% (inactive); in assay [3], 4.8% (inactive); in assay [7], 15.4% (inactive); in assay [8], 8.75% (inactive). Also, the inhibition of aggregation in assay [2] was 3.7% (inactive). Further, the nuclei count in assay [2] was 92.9%; in assay [3], 118%. Moreover, the figures for the fluorescence slope in assay [4] and in assay [6] were -0.474 (inactive) and 0.00391 (inactive), respectively. For the same compound, the NADPH fluorescence slope in assay [5] was -5.8e-05 (inactive).
As for `Cn1c(=O)cc(SCC(=O)NCC2CCCO2)c2ccc(Cl)cc21` (stereo not drawn), the cell count in assay [1] is 467. In addition, the inhibition in assay [1] is -11.6% (inactive); in assay [3], 26.9% (inactive); in assay [7], 10.3% (inactive); in assay [8], 9.81% (inactive). Moreover, the inhibition of aggregation in assay [2] was 3.4% (inactive). Also, the nuclei count in assay [2] is 107%; in assay [3], 93.8%. Moreover, the results for the fluorescence slope in assay [4] and in assay [6] were -0.549 (inactive) and 0.00522 (inactive), respectively. Besides, the NADPH fluorescence slope in assay [5] is -3.4e-05 (inactive).
Turning to `COc1ccccc1C(=O)n1nc(-c2ccccc2)nc1N`, the cell count in assay [1] is 354. Besides, the inhibition in assay [1] was -3.3% (inactive); in assay [3], -55.5% (inactive); in assay [7], 15.7% (inactive); in assay [8], 11.1% (inactive). Further, in assay [2], the inhibition of aggregation is 9.7% (inactive). Further, the nuclei count in assay [2] worked out at 101%; in assay [3], 119%. For the same compound, the fluorescence slope was -0.619 (inactive) in assay [4] and 0.00374 (inactive) in assay [6]. Further, the NADPH fluorescence slope in assay [5] was -2.9e-05 (inactive).
Consider `CCCOc1cc(C)c(S(=O)(=O)N2CCN(C)CC2)cc1C`, for which, in assay [1], the cell count came to 443. Further, the inhibition in assay [1] was 10.6% (inactive); in assay [3], -11.9% (inactive); in assay [7], 7.65% (inactive); in assay [8], 10.4% (inactive). In assay [2], the inhibition of aggregation is 12.8% (inactive). Besides, the values for the nuclei count in assay [2] and in assay [3] were 100% and 96.1%, respectively. In addition, the fluorescence slope in assay [4] was -0.57 (inactive); in assay [6], 0.00349 (inactive). Besides, in assay [5], the NADPH fluorescence slope is -3.7e-05 (inactive).
In the case of `CCCSC1=C(C#N)C(c2ccccc2OCC)CC(=O)N1` (stereo not drawn), the cell count in assay [1] is 443. Besides, the inhibition was 0.5% (inactive) in assay [1], 9.8% (inactive) in assay [3], 17.2% (inactive) in assay [7] and 17.7% (inactive) in assay [8]. In addition, in assay [2], the inhibition of aggregation is 0.2% (inactive). The values for the nuclei count in assay [2] and in assay [3] were 111% and 95%, respectively. Further, the fluorescence slope in assay [4] is -0.454 (inactive); in assay [6] it was 0.00486 (inactive). Further, the NADPH fluorescence slope in assay [5] was -2.4e-05 (inactive).

By inhibition is commonly meant the drop in the measured response relative to a control, in per cent.
